# FLuc stim CS = firefly luciferase counter-screen for stimulation assays; P08659; ATPlite luciferase biochemical, luminescence, 10 min; 0 = ATP-free wells, 1 = DMSO control; activation factor at 10 µM; 200,000 tested, under 10 active;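 active = luciferase activation factor, scaled between plate controls, of at least 2 with compound at 10 µM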
# Target sequence (P08659 whole entry, looked up): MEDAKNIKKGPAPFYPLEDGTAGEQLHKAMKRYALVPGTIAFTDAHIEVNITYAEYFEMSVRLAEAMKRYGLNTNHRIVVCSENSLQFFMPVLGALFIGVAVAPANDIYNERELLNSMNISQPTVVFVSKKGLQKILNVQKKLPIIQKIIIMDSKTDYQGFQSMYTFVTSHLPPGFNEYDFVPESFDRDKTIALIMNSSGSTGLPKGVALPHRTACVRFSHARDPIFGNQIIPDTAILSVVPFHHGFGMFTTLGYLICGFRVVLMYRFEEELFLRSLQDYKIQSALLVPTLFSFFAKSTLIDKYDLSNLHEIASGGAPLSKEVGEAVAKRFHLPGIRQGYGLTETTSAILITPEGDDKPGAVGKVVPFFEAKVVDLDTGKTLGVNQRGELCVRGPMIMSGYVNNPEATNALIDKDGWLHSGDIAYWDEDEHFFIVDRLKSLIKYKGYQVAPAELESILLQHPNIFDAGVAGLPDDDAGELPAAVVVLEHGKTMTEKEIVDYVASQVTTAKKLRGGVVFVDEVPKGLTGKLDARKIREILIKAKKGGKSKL
#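 assay system = Luciferase/luciferin detection reagent, cell-free biochemical luciferase assay | also added = ATP substrate | times = 10 min post-reagent at room temperature | measured by = luminescence from luciferase reaction | measure = luciferase activation, seen as luminescence increase over controls | benchmarks = low control with PBS replacing ATP, high control enzyme plus ATP without compound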
# FLuc inhib CS = Photinus pyralis luciferase inhibition counter-screen; P08659; ATPLite firefly luciferase biochemical luminescence, 10 min; inhibition, % at 10 µM; hit rate 1.5% among 200,000;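 active = inhibition above about 50% when tested at 10 µM, limit read from the data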
# PPC-1+TRAIL kill = PPC-1 cancer cell killing with TRAIL present. hit rate 0.41% among 220,000. cell killing (% activity), % at 4 µM or 5 µM. AID 1443. PPC-1 cells + TRAIL, ATPLite viability luminescence;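 active = cell killing above 50% in the first pass at 4 µM, then a duplicate retest at 5 µM averaging 50% or more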
# TRAIL sens C8 = caspase-8 TRAIL sensitization | NB7+C8 cells + TRAIL, ATPlite viability luminescence | inhibition (viability loss, TRAIL sensitization), % at 10 µM | hit rate 1% among 360,000 | AID 624354;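 active = compounds causing at least 50% loss of cell viability in the single-dose screen, relative to plate controls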
# HSP90 inh = HSP90 refolding inhibition in rabbit reticulocyte lysate; luciferase refolding luminescence, 3 h; inhibition, % at 5.6 µM; hit rate 0.91% among 290,000; AID 1789;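 active = inhibition above the screen-wide mean plus 3 SD, computed separately per campaign, cut at about 16% in these data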;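 also: inhibitors lower the luminescence because luciferase stays unfolded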
# Numbers stand for hits; 0 = inactive; - = no result given. Only some compounds are listed: those with a hit (about 2% of all), similar ones and a draw of the others.
SMILES,FLuc stim CS,FLuc inhib CS,PPC-1+TRAIL kill,TRAIL sens C8,HSP90 inh
CCOc1cc(C(=O)OCC(=O)c2cc(C)n(CC3CCCO3)c2C)ccc1OCC(=O)N1CCOCC1 (stereo unspecified),0,0,0,0,0
O=c1[nH]c(N/N=C/c2ccccc2)nc2ccccc12,0,67,0,0,0
Cc1ccccc1Cn1nnc2c1C(=O)c1ccccc1C2=O,-,-,-,52,0
O=C(c1[nH]c(C(F)(F)F)nc1-c1ccccc1)N1CCOCC1,-,-,-,0,-
COc1cccc(NC(=O)COc2ccccc2C(N)=O)c1,0,68,0,0,0
CCn1c(SCC(=O)c2c(N)n(C3CC3)c(=O)[nH]c2=O)nnc1-c1ccoc1C,-,-,-,0,-
CSc1cccc(NC(=O)c2cnccn2)c1,0,0,0,0,0
O=C(Nc1ccc(Cl)cc1[N+](=O)[O-])c1ccc2c(c1)OCCO2,-,-,-,0,0
Nc1c2c(nc3sc4c(c13)CCCCC4)CCCCC2,0,61.9,0,65.0,0
COc1cccc(C=Cc2nccc3ccccc23)c1OC,-,-,-,61,-
COC(=O)C1C2CC(=O)C(C2)C1C(=O)OC (stereo unspecified),-,-,-,0,-
CC(=O)c1ccc(NC(=O)CN2C(=O)/C(=C/C=C/c3ccccc3)SC2=S)cc1,0,0,0,0,0
OC[C@H]1O[C@@H](n2cnc3c(Nc4ccccc4)ncnc32)[C@H](O)[C@@H]1O,0,0,0,0,0
COc1ccc(-c2cc(=O)c3cc(C)ccc3[nH]2)cc1,0,81.7,0,73.1,0
CCc1nnc(NC(=O)c2cc3c(s2)CCCCC3)s1,-,-,-,0,0
COc1cc2c(cc1OC)C(c1ccc(-c3ccccc3Cl)o1)=NCC2,0,62,0,0,0
COC(=O)c1ccc(N=NNc2ccc(C(=O)OC)cc2)cc1,0,0,0,0,16
Clc1ccccc1-c1nnc(-c2cccs2)o1,0,56.8,0,0,0
O=C(COC(=O)C1CCN(S(=O)(=O)c2ccc3c(c2)OCCO3)CC1)Nc1cccc2ccccc12,0,0,0,0,0
Nc1nc(N)c2cc(S(=O)(=O)c3ccc4ccccc4c3)ccc2n1,-,-,-,72.3,-
Nc1nc(-c2ccc3c(c2)OCCO3)cs1,0,0,0,0,0
COc1ccc2oc(C(=O)c3ccccc3)c(N)c2c1,0,0,0,-,0
Cc1ccc(C(=O)Nc2nc(=O)n(C(=O)c3ccccc3Cl)s2)cc1,0,0,0,0,0
O=C(Nc1ccc2c(c1)OCCO2)c1cccc2nc3ccccc3nc12,0,0,0,60,0
Cc1[nH]c(-c2ccc3c(c2)OCO3)nc1C(=O)O,0,0,0,0,0
SMILES,FLuc stim CS,FLuc inhib CS,PPC-1+TRAIL kill,TRAIL sens C8,HSP90 inh
CCOC(=O)c1cnc(Nc2nc3ccccc3o2)nc1CN1CCN(c2ccccc2)CC1,-,-,-,-,0
Cn1sc(NC(=O)c2ccc(Cl)cc2)nc1=O,0,77.8,0,50.2,0
Oc1cc2ccccc2cc1-c1n[nH]c(=S)o1,0,0,0,0,0
C#Cc1ccc(NC(=O)C2(C)CCN2C(=O)C2(c3ccccc3)CCCC2)cc1 (stereo unspecified),-,-,-,86,-
C/C(=N/N=C1/NC(=O)CC(C(=O)O)S1)c1ccccc1 (stereo unspecified),0,0,0,0,0
COc1ccc(CC(=O)Nc2nc(OCC(F)(F)F)cnc2-c2ccc(Cl)cc2Cl)cc1,-,-,-,0,-
N#Cc1c(SCc2nc3ccccc3[nH]2)nc2c(c1C(F)(F)F)CCC2,-,-,-,-,0
COC(=O)c1ccc(-c2nc3cc(Cl)c(N)cc3s2)cc1,0,84.8,0,83.0,0
CN1C=CC(=C2C(=O)c3ccccc3C2=O)C=C1,0,75.2,0,-,0
Fc1ccc(F)c(C2=NNC(=Nc3ccccc3F)SC2)c1,0,0,0,0,0
CN(C)S(=O)(=O)N1CCC(Oc2cccc(C(=O)N3CCSCC3)c2)CC1,-,-,-,0,0
Cc1ccc(C(=O)N/C(=C\c2cn(C)c3ccccc23)C(=O)NCCCN2CCOCC2)cc1,-,-,-,0,0
COc1ccc(CCNC(=O)C2CCN(S(=O)(=O)c3ccc4nc5c(c(C(=O)O)c4c3)CCCC5)CC2)cc1OC,-,-,-,0,0
CS/C(N)=N/N=C/c1cc(C)ccc1O,-,-,0,64,0
O=C(/C=C/Sc1ccccc1)c1ccc(Cl)cc1,0,60.8,0,0,0
COc1ccc(C(=O)Oc2c(CN3CCOCC3)cc(Cl)c3cccnc23)cc1,0,0,0,0,0
COc1ccc(-c2ccc(SCC(=O)Nc3cccc(C(C)=O)c3)nn2)cc1OC,0,61,0,0,0
COc1ccc(NC(=O)c2cc3ccccn3n2)cc1,0,80.5,0,0,0
Cc1ccc(C(=O)/C=C/Nc2ccc3c(c2)OCO3)cc1,0,79.6,0,61.4,0
COc1cccc2sc3ccc(C#Cc4ccc(N)cc4)cc3c(=O)c12,-,-,-,0,0
CCC1(c2ccc(F)cc2)NC(=O)N(CC(=O)NCc2ccccc2Cl)C1=O (stereo unspecified),-,-,-,0,0
Cc1ccc(NC(=O)c2ccc3c(c2)OCCO3)nc1,-,-,-,74,-
COc1cccc2c1C(CO)N1C(C#N)C3CC(C(=O)O)C(C1C2)N3C (stereo unspecified),-,-,0,59,0
O=C(CCN1CCOCC1)NNC(=O)c1ccc([N+](=O)[O-])cc1[N+](=O)[O-],-,-,-,0,-
C/C(=N\Nc1ncc(Cl)cc1Cl)c1ccccn1,0,94,0,89,0
SMILES,FLuc stim CS,FLuc inhib CS,PPC-1+TRAIL kill,TRAIL sens C8,HSP90 inh
O=C(NCc1ccccc1)c1c(Cl)nc(Cl)c(Cl)c1Cl,-,-,-,94,0
CC(C)c1onc(C(=O)N2CCN(C(c3ccccc3)c3ccccc3)CC2)c1[N+](=O)[O-],0,0,0,91,0
c1ccc(-c2noc(-c3cccc4ccccc34)n2)nc1,0,77,0,53,0
CC(C)COC(=O)N1CCCCC1c1cc(C(=O)NCc2cccnc2)no1 (stereo unspecified),-,-,-,0,-
COc1ccc(N2C(=O)c3ccccc3NC(=O)C2C(=O)Nc2ccc3c(c2)OCCO3)cc1 (stereo unspecified),-,-,-,0,-
Cc1ccc(S(=O)(=O)N(C)CC(=O)Oc2ccc(-c3nnco3)cc2)cc1,-,-,-,0,-
Cc1ccc(C(=O)Oc2oc(-c3ccccc3)nc2C=Nc2ccc(N(C)C)cc2)cc1,0,0,56,0,0
O=C(CN(c1ccccc1)S(=O)(=O)c1ccccc1)Nc1ccc(F)cc1,-,-,-,0,0
COc1ccc(-c2ccc3sc4ccccc4c(=O)c3c2)cn1,-,-,-,66,-
CC(=O)Nc1nc2cc3c(cc2s1)OCCO3,-,-,-,0,17.4
Cc1nn(-c2ccccc2)c(/N=C/c2ccc(O)cc2)c1-c1ccccc1,0,0,0,53,0
CC(=O)N(CCC1(C(C)C)CCOC(C)(C)C1)C(C)c1cccs1 (stereo unspecified),-,-,0,0,0
COc1ccc(-c2nc(-c3ccc(NC(=O)c4ccncc4)cc3)no2)cc1OC,0,0,0,66,0

# Compound activity from PubChem BioAssay.
